# DENV2 CPE rescue: protects cells from dengue virus 2 cytopathic effect; DENV2-infected cells, cytopathic effect rescue, plate reader; CPE inhibition, % at 9.99 µM; 350,000 tested, 1.7% active; AID 651640; in the data active means CPE inhibition above about 20%, passing the limit was not always enough; tested in BHK-21 cells;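 further: 0% = median of neutral control wells and 100% = median of positive control wells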
# E-selectin induc: induces E-selectin expression in human endothelial cells; P16581; HUVEC E-selectin immunofluorescence imaging; normalized: neutral wells 0, TNF-alpha wells 100; activation, % at 7.58 µM; 260,000 tested, 0.37% active; AID 686992;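 active means mean E-selectin-positive cell signal at least 10% of the positive control, reached in at least 60% of replicates, without over 20% cell loss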
# Target sequence (P16581 whole entry, looked up): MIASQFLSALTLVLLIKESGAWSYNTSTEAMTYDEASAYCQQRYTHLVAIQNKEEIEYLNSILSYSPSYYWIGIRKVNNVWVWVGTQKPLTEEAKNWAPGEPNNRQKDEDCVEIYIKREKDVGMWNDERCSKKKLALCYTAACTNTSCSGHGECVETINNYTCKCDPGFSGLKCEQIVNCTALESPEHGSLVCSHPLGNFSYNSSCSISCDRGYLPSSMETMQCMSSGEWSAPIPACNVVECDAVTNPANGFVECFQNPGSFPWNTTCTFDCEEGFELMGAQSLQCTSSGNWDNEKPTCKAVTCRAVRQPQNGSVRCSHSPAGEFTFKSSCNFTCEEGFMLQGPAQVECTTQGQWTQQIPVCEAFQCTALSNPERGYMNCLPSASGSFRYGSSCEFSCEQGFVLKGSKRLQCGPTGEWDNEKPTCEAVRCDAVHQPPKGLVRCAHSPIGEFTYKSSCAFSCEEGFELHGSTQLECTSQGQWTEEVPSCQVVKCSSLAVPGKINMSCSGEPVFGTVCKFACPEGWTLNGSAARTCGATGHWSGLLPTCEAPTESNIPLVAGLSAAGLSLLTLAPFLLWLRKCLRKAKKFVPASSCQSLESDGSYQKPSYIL
#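 System: HUVEC, human umbilical vein endothelial cells; quantity: 3,000 cells/well; buffer or medium: EGM-2 medium, gelatin-coated wells; dosing: single-point compound dose; detection: immunofluorescence imaging; evaluation: % PE-positive cells; benchmarks: TNF-alpha, DMSO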
# SIRT5 block: blocks human SIRT5 desuccinylation of peptide. inhibition, % at 15 µM. Q9NXA8. 330,000 tested, 1.1% active. AID 652115. Purified SirT5, succinyl-peptide AMC, trypsin-coupled fluorescence; in the data active means inhibition above about 15%
# ERAP1 HTS inh: ERAP1 (human) enzyme inhibition; Q9NZ08; recombinant ERAP1, Leu-AMC fluorescence, 60 min; inhibition, % at 10.7 µM; 340,000 tested, 0.15% active;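 active means mean replicate inhibition of at least 30%, or all replicates individually reaching that 30% level; inactive means mean below 30% and not every replicate reaching it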;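 further: 0% = neutral control wells and 100% = L-leucinethiol positive control wells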
# PglD DTNB: inhibitors of Campylobacter jejuni PglD acetyltransferase; purified PglD enzyme, DTNB colorimetric CoA detection; inhibition, % at 12.5 µM; 360,000 tested, 0.098% active; AID 602405; in the data active means inhibition above about 16%, passing the limit was not always enough
# The depositor's hits bear a star; ? = inconclusive; . = not tested or not shown; ! = a repeat was not active. Most compounds without a hit are left out; they make up all but 2.5% or so of the library.
SMILES,DENV2 CPE rescue,E-selectin induc,SIRT5 block,ERAP1 HTS inh,PglD DTNB
COC(=O)N1C(=O)[C@@](c2ccccc2)(C(C)C)N1C(=O)OC,.,.,.,.,-5.5
CCOc1ccc(/C=N/NC(=O)C2CC2)c(OCC)c1,-4.9,.,4.8,1.0,1.5
O=S(=O)(Nc1cccc(-n2cnnn2)c1)c1ccccc1,5.7,.,-4.9,-0.7,-0.8
Cc1nnc2ccc(-c3ccc(NS(=O)(=O)c4ccc(Cl)s4)cc3)nn12,-3.7,.,0.1,6.3,-0.4
[O-]/[N+](=C\c1cccc(Br)c1)c1ccccc1,1.7,.,-2.1,3.8,.
CNC[C@@H]1OCCCC[C@@H](C)Oc2ccc(NS(=O)(=O)c3c(C)noc3C)cc2C(=O)N([C@@H](C)CO)C[C@H]1C,28.7*,.,.,.,-1.9
COc1ccc(S(=O)(=O)Nc2ccc3c(c2)C(=O)N([C@@H](C)CO)C[C@H](C)[C@@H](CN(C)C(=O)Cc2ccccc2)OCCCC[C@@H](C)O3)cc1,25.6*,-0.2,6.1,-2.6,-0.6
CCOC(=O)C1(C)CCCN(C(=O)c2ccccc2)C1 (stereo not drawn),11.9,0.3,6.2,-0.5,9.7
CC(=O)c1cccc(NC(=O)c2noc3c2CCc2ccccc2-3)c1,21.9*,.,-1.6,-3.6,-0.3
Cc1cc(C(=O)Nc2cccc3c2O[C@H](CN(C)C(=O)NC2CCCCC2)[C@@H](C)CN([C@H](C)CO)C3=O)n(C)n1,37.3*,-2.8,1.2,2.5,-3.4
CC12CC3(C)CC(C)(C1)CC(C(=O)NC1=NCCS1)(C2)C3,.,.,.,.,-1.1
CC(=O)N1[C@H](CO)[C@H](c2ccc(-c3ccc(C#N)cc3)cc2)C12CN(C(=O)C1CC1)C2,61.9*,-0.1,4.5,-3.5,.
COc1ccc2c3c([nH]c2c1)[C@H](CO)N(C(=O)CC1CC1)CC31CN(C(=O)c2ccccc2)C1,15.5,0.1,2.2,-2.0,.
CC(C)(C)C1CCC(=NNc2nc3ccccc3[nH]2)CC1 (stereo not drawn),?,-0.1,19.0*,1.8,.
CCO[C@H]1OC(C(=O)O)=C[C@@H](c2coc3ccccc3c2=O)[C@@H]1CCCO,-11.7,0.3,-1.1,-3.4,-4.5
C[C@H]1CN([C@@H](C)CO)C(=O)c2cc(NC(=O)CCCN(C)C)ccc2O[C@H]1CN(C)Cc1ccc2c(c1)OCO2,2.5,-1.1,-2.0,9.1,.
CCOc1cc(/C=C\[N+](=O)[O-])ccc1OCC(=O)N1CCOCC1,.,0.0,-0.7,1.8,.
NC(=O)COc1ccc(NC(=O)OCc2ccccc2)cc1,.,.,.,.,1.3
COc1ccc(S(=O)(=O)Nc2ccc3c(c2)C(=O)N([C@@H](C)CO)C[C@@H](C)[C@@H](CN(C)S(=O)(=O)c2ccccc2)OCCCC[C@H](C)O3)cc1,21.2*,-0.1,10.8,-2.0,.
COc1ccc(NC(=O)COc2cccc3c2CCN(Cc2cccnc2)C3=O)c(OC)c1,-1.5,-0.1,-1.7,-4.3,6.1
CCCCC(=O)Nc1cc([N+](=O)[O-])ccc1Cl,22.6*,5.7,-1.0,0.3,.
C[C@@H]1CN([C@H](C)CO)C(=O)c2cc(NC(=O)Nc3ccc(C(F)(F)F)cc3)ccc2O[C@@H]1CN(C)Cc1ccccc1,83.2*,0.9,-3.1,-0.4,0.3
O=C(CSc1nnc(-c2cccnc2)n1Cc1ccco1)Nc1nc(-c2ccc(F)cc2)cs1,.,.,.,.,-2.7
CS(=O)(=O)N1c2ccccc2[C@]2([C@@]34C[C@H]5C(=O)N[C@@H](Cc6ccccc6)C(=O)N5[C@@H]3N(S(C)(=O)=O)c3ccccc34)C[C@H]3C(=O)N[C@@H](Cc4ccccc4)C(=O)N3[C@H]12,-11.5,-0.3,33.3*,0.0,.
Cc1ccc(SCc2nnc(NC(=O)c3ccccc3)s2)cc1,.,.,.,.,2.4
SMILES,DENV2 CPE rescue,E-selectin induc,SIRT5 block,ERAP1 HTS inh,PglD DTNB
Cc1ccc(S(=O)(=O)N[C@H]2CC[C@@H](CCNC(=O)C3CCOCC3)O[C@@H]2CO)cc1,7.9,-0.1,0.2,4.2,4.3
C[C@@H]1CCCCO[C@@H](CN(C)Cc2ccc(C(F)(F)F)cc2)[C@H](C)CN([C@H](C)CO)C(=O)c2cc(NS(C)(=O)=O)ccc2O1,10.8,-0.3,.,.,-1.0
CCCCCCCCN1C(=O)[C@H](CC(=O)NCC23CC4CC(CC(C4)C2)C3)C[C@@]2(C(=O)OCC)CCCC=C12,20.1*,.,-4.5,-1.5,.
CCC(=O)N1[C@H](CO)[C@@H](c2ccc(-c3cccc(OC)c3)cc2)C12CN(C(C)=O)C2,5.2,-0.1,-1.0,-0.1,.
C[C@@H]1CN([C@H](C)CO)C(=O)c2cccc(N(C)C)c2O[C@H]1CN(C)C(=O)NC1CCCCC1,-7.0,0.0,-4.2,-1.2,5.3
CN(C)c1ccc2c(c1)[C@H]1C[C@@H](CC(=O)NCc3ccc(Oc4ccccc4)cc3)O[C@H](CO)[C@H]1O2,82.5*,-0.5,-0.5,0.3,.
CCC(C)NC(=O)COc1ccc(OCc2ccccc2)cc1 (stereo not drawn),-4.1,.,-2.6,-1.8,.
CCOC(=O)[C@]12CCCC=C1N(Cc1cccc3ccccc13)C(=O)[C@H](CC(=O)NCc1ccccc1)C2,2.1,.,-7.5,0.2,.
Cc1ccc(OCCNC(=O)c2cccc(S(=O)(=O)NCc3ccccc3)c2)cc1,6.9,.,0.6,1.9,-4.8
C[C@@H]1CN([C@H](C)CO)C(=O)Cc2cc(NS(=O)(=O)c3ccccc3)ccc2O[C@@H]1CN(C)Cc1ccc(Oc2ccccc2)cc1,29.9*,0.2,11.6,-1.0,-0.9
O=C(/C=C/c1cccc([N+](=O)[O-])c1)Nc1ccccc1N1CCOCC1,4.1,0.2,0.6,0.6,.
O=[N+]([O-])c1ccc(OCCCCCN2CCOCC2)cc1,26.3*,0.1,0.1,-2.1,-6.1
COc1ccc(CN2CCN(C(=O)Cn3ncn4cccc4c3=O)CC2)c(OC)c1OC,-4.3,.,.,-1.3,10.1
Cc1cccc(NS(=O)(=O)c2csc(C(N)=O)c2)c1C,2.5,50.0*,-3.4,-1.6,0.6
Fc1ccc(-c2nc3ccc(Cl)cn3c2Cc2ccsc2)cc1,-12.2,0.2,27.6*,-5.4,-2.3
COc1cc(/C=N/NC(=O)c2cc(-c3ccco3)nc3ccccc23)cc(OC)c1O,30.8*,0.5,1.1,.,.
CN(C)C(=O)c1cccc(-c2ccc(C3[C@H]4CNC[C@@H]3N4Cc3cc(F)ccc3F)cc2)c1 (stereo partly drawn),81.5*!,0.3,1.1,0.2,.
CO[C@H]1CN(C)C(=O)c2cc(NS(=O)(=O)c3ccc(Oc4ccccc4)cc3)ccc2OC[C@H](C)NC[C@H]1C,4.1,-0.1,27.5*,-4.2,6.3
Cc1cn([C@H]2C=C[C@@H](CO)O2)c(=O)[nH]c1=O,29.0*!,1.9,-2.5,-1.4,0.6
O=C(CN1C(=O)NC2(CCCC2)C1=O)Oc1ccc2ccc(=O)oc2c1,0.2,.,2.3,56.9*,.
C[C@H]1CN([C@@H](C)CO)C(=O)c2cccc(NS(C)(=O)=O)c2O[C@@H]1CN(C)Cc1ccc(Oc2ccccc2)cc1,7.9,31.8*,2.0,2.7,-0.3
CC(C)CC#Cc1ccc2c(c1)O[C@@H](CN(C)S(=O)(=O)c1cccc(F)c1)[C@H](C)CN([C@@H](C)CO)S2(=O)=O,-3.5,0.0,17.1*,-10.1,3.5
COc1ccc(S(=O)(=O)N(C)C[C@H]2Oc3ccc(NC(=O)Nc4ccc(F)cc4)cc3CC(=O)N([C@@H](C)CO)C[C@H]2C)cc1,23.3*,0.0,.,.,-0.5
CC(C)CC#Cc1cnc2c(c1)C(=O)N([C@@H](C)CO)C[C@@H](C)[C@@H](CN(C)C(=O)Cc1ccncc1)O2,27.9*,0.2,-2.0,1.3,5.8
O=C(C[C@H]1CC[C@H](NS(=O)(=O)c2ccc(F)cc2)[C@H](CO)O1)N1CCc2ccccc2C1,-5.2,0.6,-0.8,-2.5,-0.1
O=C(C[C@@H]1C[C@@H]2c3cc(NC(=O)Nc4ccc(C(F)(F)F)cc4)ccc3O[C@@H]2[C@H](CO)O1)NCc1cc(F)ccc1F,1.0,5.7,-1.9,2.8,1.3

# Assay outcomes as filed in PubChem BioAssay.
